Experimental data published in ChEMBL document CHEMBL1154335, “2-(3-Thienyl)-5,6-dihydroxypyrimidine-4-carboxylic acids as inhibitors of HCV NS5B RdRp” (Bioorg Med Chem Lett, 2009).
“And” between values parts separate entries of the source, which are not always exact repeats. Equal values may be shown once.

What was measured:
Hepatitis C virus [1] = test: Inhibition of HCV1b Cdelta55 NS5B polymerase; type: functional, organism-based, Hepatitis C virus subtype 1b
Hepatitis C virus [2] = test: Antiviral activity against Hepatitis C virus subtype 1b infected in human HuH7 cells by replicon assay; type: functional, organism-based, Hepacivirus hominis; conditions: genotype 1b, Huh-7
Hepatitis C virus [3] = test: Inhibition of HCV con1 Cdelta55 NS5B polymerase P156S mutant; type: functional, Hepacivirus hominis; conditions: isolate Con1
In short: (§1)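 IC50 determined on isolated recombinant NS5B polymerase carrying a single P156S or G152E substitution. These substitutions were identified in replicon colonies selected with […]. Wild-type enzyme was run alongside as the reference.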

Hepatitis C virus [4] = test: Inhibition of wild type HCV con1 Cdelta55 NS5B polymerase; type: functional, Hepacivirus hominis; conditions: isolate Con1
In short: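 Recombinant NS5B truncated by 55 C-terminal residues (ΔC55), genotype 1b HCV; IC50 determined from enzyme inhibition.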

Hepatitis C virus [5] = test: Inhibition of HCV con1 Cdelta55 NS5B polymerase G152E mutant; type: functional, Hepacivirus hominis; conditions: isolate Con1; in short: as §1
Hepatitis C virus [6] = test: Antiviral activity against Hepatitis C virus subtype 2a infected in human HuH7 cells by replicon assay; type: functional, organism-based, Hepacivirus hominis, genotype 2a, Huh-7
In short: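 Full-length HCV genotype 2a infectivity assay; EC50 determined.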

Hepatitis C virus [7] = test: Inhibition of HCV2a Cdelta21 NS5B polymerase; type: functional, Hepatitis C virus subtype 2a
[8] = Metabolic stability in rat assessed as compound turnover at 3 mg/kg, iv; type: ADME, organism-based; set-up: dose 3 mg/kg, route intravenous; conditions: in vivo, read-out: Stability
In short: (§2)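 Rat, single intravenous dose of 3 mg/kg; plasma sampled for half-life, volume of distribution and turnover (clearance).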

[9] = Bioavailability in intramuscular dosed rat; type: ADME, organism-based; conditions: in vivo, im
In short: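 Rat, intramuscular administration; plasma exposure measured to derive bioavailability.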

[10] = Inhibition of HCV2b Cdelta21 NS5B polymerase; set-up: species or system Hepatitis C virus subtype 2b
[11] = Half life in rat plasma at 3 mg/kg, iv; type: ADME, organism-based; set-up: dose 3 mg/kg, route intravenous; in short: as §2
[12] = Protein binding in rat serum; type: ADME, cell-free; conditions: read-out: PB
In short: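 Binding to rat serum proteins measured.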

[13] = AUC in rat plasma at 3 mg/kg, po; type: ADME, organism-based; set-up: dose 3 mg/kg, route oral
In short: (§3)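 Rat, oral dose of 3 mg/kg; plasma exposure (AUC) measured and oral bioavailability derived.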

[14] = Inhibition of HCV3a Cdelta21 NS5B polymerase; set-up: species or system Hepatitis C virus subtype 3a
[15] = Oral bioavailability in rat at 3 mg/kg; type: ADME, organism-based; conditions: in vivo; in short: as §3
[16] = Volume of distribution in rat at 3 mg/kg, iv; type: ADME, organism-based; set-up: dose 3 mg/kg, route intravenous; conditions: in vivo; in short: as §2
Hepatitis C virus [17] = test: Inhibition of HCV1b Cdelta21 NS5B polymerase; type: functional, Hepatitis C virus subtype 1b
[18] = Hepatitis C virus, genotype 2a, Huh-7

| Structure (SMILES) | IC50 (Hepatitis C virus [1]) [nM] | EC50 (Hepatitis C virus [2]) [nM] | other results |
| --- | --- | --- | --- |
| O=C(O)c1nc(-c2ccsc2)nc(O)c1O | 6150 | – | – |
| CC(C)(C)OC(=O)Nc1cscc1-c1nc(O)c(O)c(C(=O)O)n1 | 8280 | – | – |
| O=C(Nc1sccc1-c1nc(O)c(O)c(C(=O)O)n1)OCc1ccccc1 | 343 | – | – |
| O=C(Nc1cscc1-c1nc(O)c(O)c(C(=O)O)n1)NS(=O)(=O)c1cccc(Br)c1 | 38 | 37000 | – |
| O=C(NCc1ccccc1Cl)Nc1cscc1-c1nc(O)c(O)c(C(=O)O)n1 | 258 | – | – |
| O=C(Nc1cscc1-c1nc(O)c(O)c(C(=O)O)n1)NS(=O)(=O)c1ccccc1 | 62 | 32000 | – |
| CS(=O)(=O)NC(=O)Nc1cscc1-c1nc(O)c(O)c(C(=O)O)n1 | 426 | – | – |
| O=C(O)c1nc(-c2ccccc2)nc(O)c1O | 30000 | – | – |
| Cn1c(-c2cccs2)nc(C(=O)O)c(O)c1=O | – | – | IC50 (Hepatitis C virus [3]): 5600 nM; IC50 (Hepatitis C virus [4]): 4600 nM; IC50 (Hepatitis C virus [5]): 3200 nM |
| O=C(O)c1nc(-c2cccs2)nc(O)c1O | 2600 | – | – |
| Cc1ccccc1S(=O)(=O)NC(=O)Nc1cscc1-c1nc(O)c(O)c(C(=O)O)n1 | 47 | 16000 | – |
| O=C(Nc1cscc1-c1nc(O)c(O)c(C(=O)O)n1)NS(=O)(=O)c1cccc(Cl)c1Cl | 12 | 2400 | EC50 (Hepatitis C virus [6]; [18]): 4900 nM |
| O=C(Cc1ccccc1Cl)Nc1cscc1-c1nc(O)c(O)c(C(=O)O)n1 | 2610 | – | – |
| O=C(Nc1cscc1-c1nc(O)c(O)c(C(=O)O)n1)NS(=O)(=O)c1cccc2ccccc12 | 36 | 3600 | IC50 (Hepatitis C virus [7]): 2.1 nM; clearance [8]: 0.2 mL/min/kg; bioavailability [9]: 89%; IC50 [10]: 5.8 nM; half-life [11]: 15 h; fraction unbound [12]: < 0.01; EC50 (Hepatitis C virus [6]; huh-7): 3700 nM and 9600 nM; IC50 (Hepatitis C virus [4]): 40 nM; AUC [13]: 3.3 µM·h; IC50 (Hepatitis C virus [5]): 300 nM; IC50 [14]: 3.9 nM; bioavailability [15]: 2%; Vd [16]: 0.1 L/kg; IC50 (Hepatitis C virus [17]): 5.6 nM |
| O=C(NCc1ccccc1)Nc1cscc1-c1nc(O)c(O)c(C(=O)O)n1 | 873 | – | – |
| O=C(Nc1cscc1-c1nc(O)c(O)c(C(=O)O)n1)NS(=O)(=O)c1ccccc1Br | 74 | 3400 | IC50 (Hepatitis C virus [3]): 70 nM; IC50 (Hepatitis C virus [4]): 60 nM; IC50 (Hepatitis C virus [5]): 400 nM |
| O=C(Nc1cscc1-c1nc(O)c(O)c(C(=O)O)n1)NS(=O)(=O)c1ccc2ccccc2c1 | 48 | 32000 | – |
| O=C(Nc1cscc1-c1nc(O)c(O)c(C(=O)O)n1)OCc1ccccc1 | 326 | – | – |
| O=C(NCc1ccccc1Cl)Nc1ccsc1-c1nc(O)c(O)c(C(=O)O)n1 | – | – | IC50 (Hepatitis C virus [3]): 170 nM; IC50 (Hepatitis C virus [4]): 180 nM; IC50 (Hepatitis C virus [5]): 800 nM |
| O=C(Nc1cscc1-c1nc(O)c(O)c(C(=O)O)n1)NS(=O)(=O)c1ccccc1Cl | 78 | 2600 | EC50 (Hepatitis C virus [6]; [18]): 6600 nM |
| O=C(Nc1cscc1-c1nc(O)c(O)c(C(=O)O)n1)NS(=O)(=O)c1ccc(Cl)cc1 | 85 | 26000 | – |
